The results in this text go back to ChEMBL document CHEMBL5705890, “Antitumor activity of an allosteric inhibitor of centromere-associated protein-E” (Proc Natl Acad Sci U S A, 2010).

Type in all cases: functional
One assay concerns G-402. As to the kind of experiment: Anticancer activity against human G-402 cells assessed as cell growth inhibition measured after 72 hrs by DAPI staining based analysis. The procedure, abridged: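 Cells seeded, DAPI-stained DNA content of fixed cells read by imaging 24 h after seeding (T0), and again after a further 72 h exposure to a range of drug concentrations (T72). T72 values were normalized to T0. Curve fits gave the concentration producing 50% growth inhibition relative to T0 and Ymax (GI50).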

A further assay has as its system HT-29. Put plainly: Anticancer activity against human HT-29 cells assessed as cell doubling measured for 72 hrs by DAPI staining based analysis.
The nature of assay [1]: Anticancer activity against human MT-3 cells assessed as cell doubling measured for 72 hrs by DAPI staining based analysis.

The term GI50 denotes the concentration that inhibits growth by half. As to `CC(C)Oc1ccc(C(=O)N[C@H](CNC(=O)CN(C)C)Cc2ccc(-c3cn4cccc([C@H](C)O)c4n3)cc2)cc1Cl` [GSK-923295A], the GI50 in the assay with G-402 stood at 31 nM. Moreover, the values for the Activity (in the assay with HT-29; in assay [1]) were 4.33 and 2.93, respectively.
